{"source": "PubChem BioAssay AID743243", "about": "(The Scripps Research Institute Molecular Screening Center, 2013)", "note": "Activity calls are given as the source filed them.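 Rule for the calls: active = IC50 of 10 µM or lower; inactive = IC50 above 10 µM.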", "data": [{"target": "ADP-ribosylation factor GTPase-activating protein 1 (Rattus norvegicus) (UniProt Q62848)", "sequence (Q62848 1-136 limits assumed)": "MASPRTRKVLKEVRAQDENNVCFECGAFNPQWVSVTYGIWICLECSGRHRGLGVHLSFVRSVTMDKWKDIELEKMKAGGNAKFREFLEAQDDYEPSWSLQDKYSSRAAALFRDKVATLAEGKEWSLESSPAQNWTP", "experiment": "rat ARFGAP1 inhibitor potency curves, late-stage follow-up, biochemical, fluorescence polarization, round 000 (AID 743243)", "settings": "ARFGAP1-stimulated ARF1 GTP hydrolysis, GDP fluorescence polarization", "method_in_brief": "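Test system – purified His6-tagged rat Arfgap1 GAP domain (residues 1-136) · Doses – triplicate series, top 165 µM · Schedule – 20 min enzyme-compound preincubation, then 120 min GTPase reaction, 25 °C · Signal – FP GDP tracer-antibody displacement, 620/688 nm · Controls – wells without Arfgap1 as full-inhibition reference · Replicates – each compound dose series run in triplicate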", "values": [{"smiles": "Fc1cccc(-c2nnn3c2nc(NCCc2ccc(Cl)cc2)c2ccccc23)c1", "IC50": "> 165 µM (inactive)"}, {"smiles": "CCOCCCNC(=O)c1ccc2c(c1)C(=O)N(c1ccc(Cn3cncn3)cc1)C2=O", "IC50": "> 165 µM (inactive)"}, {"smiles": "Cc1ccc(Oc2ccc3c(c2)C(=O)N(c2cccc4ncccc24)C3=O)cc1C", "IC50": "> 165 µM (inactive)"}, {"smiles": "O=C(NCC1CCCO1)c1ccc2c(c1)C(=O)N(c1cccc3ccccc13)C2=O", "note": "(stereo not drawn)", "IC50": "> 165 µM (inactive)"}, {"smiles": "Cc1ccc(C(=O)C(C)OC(=O)c2ccc3c(c2)C(=O)N(c2cccc(Cl)c2Cl)C3=O)cc1", "note": "(stereo not drawn)", "IC50": "> 165 µM (inactive)"}, {"smiles": "O=C1c2cc(Cl)c(Cl)cc2C(=O)N1c1cccc2ncccc12", "IC50": "> 165 µM (inactive)"}, {"smiles": "NS(=O)(=O)c1ccc(CCNc2nc3c(-c4ccc(Cl)cc4)nnn3c3ccccc23)cc1", "IC50": "inactive"}, {"smiles": "Fc1cccc(-c2nnn3c2nc(NCc2ccc4c(c2)OCO4)c2ccccc23)c1", "IC50": "> 165 µM (inactive)"}, {"smiles": "O=C(NC1CCCCC1)c1ccc2c(c1)C(=O)N(c1ccccc1-c1ccccc1)C2=O", "IC50": "> 165 µM (inactive)"}, {"smiles": "O=C(OCC(=O)c1cccs1)c1ccc2c(c1)C(=O)N(c1cccc3ccccc13)C2=O", "IC50": "> 165 µM (inactive)"}, {"smiles": "NS(=O)(=O)c1ccc(CCNc2nc3c(-c4cccc(Cl)c4)nnn3c3ccccc23)cc1", "IC50": "inactive"}, {"smiles": "Fc1cccc(-c2nnn3c2nc(NCCc2ccccc2)c2ccccc23)c1", "IC50": "> 165 µM (inactive)"}, {"smiles": "Cc1ccc(N2C(=O)c3ccc(C(=O)N4CCN(Cc5ccccc5)CC4)cc3C2=O)cc1", "IC50": "> 165 µM (inactive)"}, {"smiles": "O=C(COC(=O)c1ccc2c(c1)C(=O)N(c1cccc(Cl)c1Cl)C2=O)c1ccc(F)cc1", "IC50": "> 165 µM (inactive)"}, {"smiles": "COc1ccc(CCNc2nc3c(-c4cccc(F)c4)nnn3c3cc(Cl)ccc23)cc1OC", "IC50": "> 165 µM (inactive)"}, {"smiles": "CC(C)CNC(=O)c1ccc2c(c1)C(=O)N(c1ccccc1-c1ccccc1)C2=O", "IC50": "> 165 µM (inactive)"}, {"smiles": "NS(=O)(=O)c1ccc(CCNc2nc3c(-c4cccc(C(F)(F)F)c4)nnn3c3ccccc23)cc1", "IC50": "6.9 µM"}, {"smiles": "COc1cccc(C(=O)COC(=O)c2ccc3c(c2)C(=O)N(c2cccc(C(F)(F)F)c2)C3=O)c1", "IC50": "> 165 µM (inactive)"}, {"smiles": "O=C(COC(=O)c1ccc2c(c1)C(=O)N(c1cccc(Cl)c1Cl)C2=O)c1ccccc1", "IC50": "> 165 µM (inactive)"}, {"smiles": "O=C1c2ccc(Oc3ccc(Br)cc3)cc2C(=O)N1c1cccc2ncccc12", "IC50": "inactive"}, {"smiles": "Fc1cccc(-c2nnn3c2nc(NCCc2ccccc2)c2ccc(Cl)cc23)c1", "IC50": "> 165 µM (inactive)"}, {"smiles": "COc1ccccc1Oc1ccc2c(c1)C(=O)N(c1cccc3ncccc13)C2=O", "IC50": "> 165 µM (inactive)"}, {"smiles": "O=C(COC(=O)c1ccc2c(c1)C(=O)N(c1cc(C(F)(F)F)ccc1Cl)C2=O)c1ccccc1", "IC50": "> 165 µM (inactive)"}, {"smiles": "Cc1cccc(N2C(=O)c3ccc(C(=O)NC4CCCCC4)cc3C2=O)c1C", "IC50": "> 165 µM (inactive)"}, {"smiles": "NS(=O)(=O)c1ccc(CCNc2nc3c(-c4cccc(F)c4)nnn3c3ccccc23)cc1", "IC50": "inactive"}, {"smiles": "Cc1ccc(CNc2nc3c(-c4cccc(F)c4)nnn3c3cc(Cl)ccc23)cc1", "IC50": "> 165 µM (inactive)"}, {"smiles": "Cc1ccc(C(=O)COC(=O)c2ccc3c(c2)C(=O)N(c2cccc4ccccc24)C3=O)cc1", "IC50": "> 165 µM (inactive)"}, {"smiles": "O=C(COC(=O)c1ccc2c(c1)C(=O)N(c1ccccc1Cl)C2=O)c1ccc(Br)cc1", "IC50": "> 165 µM (inactive)"}, {"smiles": "O=C(COC(=O)c1ccc2c(c1)C(=O)N(c1cccc(C(F)(F)F)c1)C2=O)c1ccc(Cl)cc1", "IC50": "> 165 µM (inactive)"}, {"smiles": "COc1ccc(CNc2nc3c(-c4cccc(F)c4)nnn3c3cc(Cl)ccc23)cc1", "IC50": "> 165 µM (inactive)"}, {"smiles": "Cc1ccc(N2C(=O)c3ccc(C(=O)OCC(=O)C(C)(C)C)cc3C2=O)cc1", "IC50": "> 165 µM (inactive)"}, {"smiles": "Cc1cccc(-c2nnn3c2nc(NCCc2ccc(S(N)(=O)=O)cc2)c2ccc(Cl)cc23)c1", "IC50": "inactive"}, {"smiles": "COc1ccc(CNc2nc3c(-c4cccc(F)c4)nnn3c3ccccc23)cc1", "IC50": "inactive"}, {"smiles": "COc1cccc(C(=O)COC(=O)c2ccc3c(c2)C(=O)N(c2ccc(F)cc2)C3=O)c1", "IC50": "> 165 µM (inactive)"}, {"smiles": "Cc1ccc(C(=O)COC(=O)c2ccc3c(c2)C(=O)N(c2cccc4ncccc24)C3=O)cc1", "IC50": "> 165 µM (inactive)"}, {"smiles": "O=C1c2ccccc2C(=O)N1c1cccc2ncccc12", "IC50": "> 165 µM (inactive)"}, {"smiles": "O=C(NCC1CCCO1)c1ccc2c(c1)C(=O)N(c1ccccc1-c1ccccc1)C2=O", "note": "(stereo not drawn)", "IC50": "> 165 µM (inactive)"}, {"smiles": "Cc1cccc(-c2nnn3c2nc(NCCc2ccc(S(N)(=O)=O)cc2)c2ccccc23)c1", "IC50": "inactive"}, {"smiles": "CC(CNc1nc2c(-c3cccc(F)c3)nnn2c2ccccc12)c1ccccc1", "note": "(stereo not drawn)", "IC50": "> 165 µM (inactive)"}, {"smiles": "COc1ccccc1N1C(=O)c2ccc(C(=O)OCC(=O)c3ccc(Br)cc3)cc2C1=O", "IC50": "> 165 µM (inactive)"}, {"smiles": "CCCOC(=O)c1ccc2c(c1)C(=O)N(c1cccc3ccccc13)C2=O", "IC50": "> 165 µM (inactive)"}, {"smiles": "Cc1cccc(Oc2ccc(N3C(=O)c4ccc(C(=O)OCC(=O)Nc5cccc(C)c5C)cc4C3=O)cc2)c1", "IC50": "> 165 µM (inactive)"}, {"smiles": "O=C(NCc1ccco1)c1ccc2c(c1)C(=O)N(c1ccc(C(=O)c3ccccc3)cc1)C2=O", "IC50": "> 165 µM (inactive)"}, {"smiles": "O=C(NCCc1nc2ccccc2[nH]1)c1ccc2c(c1)C(=O)N(c1ccc(F)cc1)C2=O", "IC50": "> 165 µM (inactive)"}, {"smiles": "Cc1ccc(N2C(=O)c3ccc(C(=O)OCC(=O)c4ccccc4)cc3C2=O)c(C)c1", "IC50": "> 165 µM (inactive)"}, {"smiles": "O=C(COC(=O)c1ccc2c(c1)C(=O)N(c1cccc3ncccc13)C2=O)c1ccc(Cl)cc1", "IC50": "2.13 µM"}, {"smiles": "Cc1ccc(N2C(=O)c3ccc(C(=O)N4c5ccccc5CC4C)cc3C2=O)cc1", "note": "(stereo not drawn)", "IC50": "> 165 µM (inactive)"}, {"smiles": "CC(C)(C)NC(=O)c1ccc2c(c1)C(=O)N(c1ccccc1-c1ccccc1)C2=O", "IC50": "> 165 µM (inactive)"}]}]}
